Reference: ChEMBL document CHEMBL2163288, “Design and characterization of a selenium-containing inhibitor of activated thrombin-activatable fibrinolysis inhibitor (TAFIa), a zinc-containing metalloprotease” (J Med Chem, 2012)
Calls of active or inactive are those of the source. The calls are words filed in the database; no cut-off is given here.

Columns and labels:
Carboxypeptidase B [1] = target: T1, Carboxypeptidase B (Sus scrofa, UniProt P09955); experiment: Inhibition of pig pancreatic carboxypeptidase B using Hip-Arg as substrate incubated for 10 mins prior to substrate addition measured after 30 mins by spectrophotometric analysis in presence of dithiothreitol
T1 sequence (P09955 whole entry): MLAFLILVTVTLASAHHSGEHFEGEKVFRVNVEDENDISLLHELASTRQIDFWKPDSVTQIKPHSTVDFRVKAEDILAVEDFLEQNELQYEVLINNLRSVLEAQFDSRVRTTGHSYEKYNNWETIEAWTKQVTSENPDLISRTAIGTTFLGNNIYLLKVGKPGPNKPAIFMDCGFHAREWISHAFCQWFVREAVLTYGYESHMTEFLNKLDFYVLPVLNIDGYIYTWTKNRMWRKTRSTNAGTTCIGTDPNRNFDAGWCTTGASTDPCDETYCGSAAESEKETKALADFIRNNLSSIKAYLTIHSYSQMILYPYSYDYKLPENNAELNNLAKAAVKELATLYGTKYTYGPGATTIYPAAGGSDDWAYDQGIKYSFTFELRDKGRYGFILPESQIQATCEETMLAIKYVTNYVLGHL
Method in brief: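 Porcine pancreatic CPB at 20 U/L preincubated with compounds for 10 min at 25 °C. Then Hip-Arg (3.2 mM stock) in 0.1 M Tris pH 7.6 with 10 μM DTT final, for 30 min at 25 °C. Stopped with PIPES/Tween 20, cyanuric acid colour, absorbance at 405 nm. IC50 from sigmoidal inhibition curves.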

[2] = Selectivity ratio of IC50 for pig pancreatic carboxypeptidase B to IC50 for human activated TAFI
Carboxypeptidase B [3] = target: T1, Carboxypeptidase B; experiment: Inhibition of pig pancreatic carboxypeptidase B using Hip-Arg as substrate incubated for 10 mins prior to substrate addition measured after 30 mins by spectrophotometric analysis
[4] = Inhibition of human carboxypeptidase N using Hip-Lys as substrate incubated for 10 mins prior to substrate addition measured after 30 mins by spectrophotometric analysis in presence of dithiothreitol
Method in brief: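 Human plasma carboxypeptidase N at 50 U/L preincubated with compounds for 10 min at 37 °C. Then Hip-Lys (3.2 mM stock) in 0.1 M Tris pH 7.6 buffer with DTT, for 30 min at 37 °C. Stopped with PIPES/Tween 20, cyanuric acid colour, A405. IC50 from sigmoidal inhibition curves.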

Carboxypeptidase B2 [5] = target: T2, Carboxypeptidase B2 (Homo sapiens, UniProt Q96IY4); experiment: Inhibition of human activated TAFI using Hip-Arg as substrate incubated for 10 mins prior to substrate addition measured after 30 mins by spectrophotometric analysis
T2 sequence (Q96IY4 whole entry): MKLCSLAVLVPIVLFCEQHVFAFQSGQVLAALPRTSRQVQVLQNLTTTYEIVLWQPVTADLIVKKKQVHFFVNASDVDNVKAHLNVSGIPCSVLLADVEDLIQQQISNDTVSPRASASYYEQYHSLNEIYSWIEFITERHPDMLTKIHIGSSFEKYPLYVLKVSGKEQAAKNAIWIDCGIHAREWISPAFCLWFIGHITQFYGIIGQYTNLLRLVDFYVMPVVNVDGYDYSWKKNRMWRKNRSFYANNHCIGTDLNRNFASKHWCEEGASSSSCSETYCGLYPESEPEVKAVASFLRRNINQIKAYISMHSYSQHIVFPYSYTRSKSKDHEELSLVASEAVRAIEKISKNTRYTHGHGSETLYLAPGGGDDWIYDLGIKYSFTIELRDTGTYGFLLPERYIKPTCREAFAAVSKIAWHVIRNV
Method in brief: (§1)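 TAFI purified from human plasma, pre-mixed with 300 ng/mL thrombomodulin (25 °C, 3 min), then activated with 3 U/mL thrombin (25 °C, 30 min). 20 U/L TAFIa preincubated with compounds for 10 min at 25 °C. Hip-Arg (3.2 mM stock) in 0.1 M Tris pH 7.6, with or without 10 μM DTT final, for 30 min at 25 °C. Stopped with PIPES/Tween 20, cyanuric acid colour read at A405. IC50 taken from sigmoidal curves.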

[6] = Inhibition of human carboxypeptidase N using Hip-Lys as substrate incubated for 10 mins prior to substrate addition measured after 30 mins by spectrophotometric analysis
Method in brief: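 Human plasma CPN (50 U/L) preincubated with compound at 37 °C for 10 min, then Hip-Lys (3.2 mM stock) added in 0.1 M Tris-HCl pH 7.6 (±10 μM DTT) for 30 min at 37 °C. Stopped with PIPES/Tween 20 buffer; cyanuric acid colour read at 405 nm; IC50 from sigmoidal inhibition curves.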

Carboxypeptidase B2 [7] = target: T2, Carboxypeptidase B2; experiment: Inhibition of human activated TAFI using Hip-Arg as substrate incubated for 10 mins prior to substrate addition measured after 30 mins by spectrophotometric analysis in presence of dithiothreitol; method in brief: as §1
Homo sapiens = species on record: Homo sapiens; experiment: Selectivity ratio of IC50 for human carboxypeptidase N to IC50 for human activated TAFI
[8] = target: T3, Carboxypeptidase B2 (Homo sapiens) (UniProt Q96IY4); experiment: Inhibition of human activated TAFI using Hip-Arg as substrate at 10 uM incubated for 10 mins prior to substrate addition measured after 30 mins by spectrophotometric analysis
T3 sequence (whole entry): T2 sequence (Q96IY4 whole entry)
Method in brief: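 Plasma-purified human TAFI activated with thrombomodulin (25 °C, 3 min), then thrombin (25 °C, 30 min). TAFIa (20 U/L) preincubated with compound at 25 °C for 10 min. Hip-Arg substrate (3.2 mM stock) added in 0.1 M Tris-HCl pH 7.6 with or without 10 μM DTT, 30 min at 25 °C. Stopped with PIPES/Tween 20; cyanuric acid colour read at 405 nm; IC50 from sigmoidal curves.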

Row | Ratio IC50 (Homo sapiens) | inhibition [8] | SMILES | IC50 (Carboxypeptidase B [1]) | Ratio IC50 [2] | IC50 (Carboxypeptidase B [3]) | IC50 [4] | IC50 (Carboxypeptidase B2 [5]) | IC50 [6] | IC50 (Carboxypeptidase B2 [7])
1 |  |  | Nc1ncc(CC(C[Se][Se]CC(Cc2cnc(N)c(Cl)c2)C(=O)O)C(=O)O)cc1Cl (stereo not given) | 0.0015 µM | 3 | 370 µM | > 3800 µM | 3.3 µM | > 3800 µM | 0.025 nM
2 |  |  | NCCCCCC(C[Se]C(=O)CCCc1ccccc1)C(=O)O (stereo not given) | 0.0032 µM |  | 1.5 µM | 0.016 µM | 1.6 µM | 6 µM | 4.1 nM
3 |  |  | Nc1ccc(CC(C[Se][Se]CC(Cc2ccc(N)nc2)C(=O)O)C(=O)O)cn1 (stereo not given) | 0.00019 µM | 3 | 0.28 µM | 0.00029 µM | 0.2 µM | 4.2 µM | 0.0022 nM
4 |  |  | CCOC(=O)C(C[Se]C(=O)CC)Cc1cnc(N)c(Cl)c1 (stereo not given) | 130 µM | 3 | > 3800 µM | > 3800 µM | > 3800 µM | > 3800 µM | 2600 nM
5 |  |  | CCOC(=O)C(CCCCCN)C[Se]C(=O)CC (stereo not given) | 0.033 µM |  | 910 µM | 0.16 µM | 1.4 µM | 14 µM | 30 nM
6 |  |  | CCC(=O)[Se]CC(CCCCCN)C(=O)O (stereo not given) | 0.0011 µM |  | 1.9 µM | 0.018 µM | 0.76 µM | 2 µM | 1.1 nM
7 |  |  | CCOC(=O)C(C[Se]C(=O)CC)Cc1ccc(N)nc1 (stereo not given) | 2.5 µM | 3 | > 3800 µM | 1.7 µM | 180 µM | 15 µM | 890 nM
8 |  |  | NCCCCCC(C[Se]C(=O)CCc1ccccc1)C(=O)O (stereo not given) | 0.0032 µM |  | 1.4 µM | 0.014 µM | 2 µM | 1.7 µM | 5.3 nM
9 |  |  | CCOC(=O)C(CCCCCN)CSC(C)=O (stereo not given) |  |  | 19 µM |  | 310 µM | > 3800 µM | 
10 |  |  | CC(C)[C@H](NC(=O)CCc1ccccc1)P(=O)(O)C[C@@H](CCCCCN)C(=O)O |  |  | 0.0049 µM |  | 0.0055 µM | 6.7 µM | 
11 |  |  | NCCCCCC(C[Se][Se]CC(CCCCCN)C(=O)O)C(=O)O (stereo not given) | 0.0011 µM |  | 110 µM | 0.0086 µM | > 3800 µM | > 3800 µM | 2 nM
12 | 0.4 |  | CCOC(=O)C(CS)CCCCCN (stereo not given) |  |  | 260 µM |  | 62 µM | 25 µM | 
13 |  | inactive | O[C@@H](CS)[C@@H](O)CS |  |  |  |  |  |  | 
14 |  |  | NCCCCCC(CS)C(=O)O (stereo not given) |  |  |  |  | 0.034 µM | 1.4 µM | 
15 | 40 |  | CC(=O)SCC(CCCCCN)C(=O)O (stereo not given) |  |  | 1.4 µM |  | 3.8 µM | 160 µM | 
